These results are taken from ChEMBL document CHEMBL4152390, “Discovery of the First-in-Class Dual Histone Deacetylase-Proteasome Inhibitor” (J Med Chem, 2018).

In general, IC50 refers to the concentration that gives 50% inhibition.

The target in assay [1] is T1, Proteasome component C5 (Homo sapiens) (UniProt P20618).
T1 sequence (whole entry): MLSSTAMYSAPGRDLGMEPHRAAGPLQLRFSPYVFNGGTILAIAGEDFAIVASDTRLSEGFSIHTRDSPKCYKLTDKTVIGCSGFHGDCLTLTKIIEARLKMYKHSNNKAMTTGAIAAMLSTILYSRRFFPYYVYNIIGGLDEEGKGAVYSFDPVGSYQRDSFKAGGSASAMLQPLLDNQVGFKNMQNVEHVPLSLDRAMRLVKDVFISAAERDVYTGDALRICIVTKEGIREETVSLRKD
The assay is described as follows: Inhibition of caspase-like activity of 20S proteasome in human SEM cells at 4 nM to 25 uM using Z-nLPnLD-aminoluciferin as substrate after 2 hrs by proteasome-Glo assay. The format is cell-based.

Assay [2] addresses T2, Protein deacetylase HDAC6 (Homo sapiens) (UniProt Q9UBN7).
T2 sequence (whole entry): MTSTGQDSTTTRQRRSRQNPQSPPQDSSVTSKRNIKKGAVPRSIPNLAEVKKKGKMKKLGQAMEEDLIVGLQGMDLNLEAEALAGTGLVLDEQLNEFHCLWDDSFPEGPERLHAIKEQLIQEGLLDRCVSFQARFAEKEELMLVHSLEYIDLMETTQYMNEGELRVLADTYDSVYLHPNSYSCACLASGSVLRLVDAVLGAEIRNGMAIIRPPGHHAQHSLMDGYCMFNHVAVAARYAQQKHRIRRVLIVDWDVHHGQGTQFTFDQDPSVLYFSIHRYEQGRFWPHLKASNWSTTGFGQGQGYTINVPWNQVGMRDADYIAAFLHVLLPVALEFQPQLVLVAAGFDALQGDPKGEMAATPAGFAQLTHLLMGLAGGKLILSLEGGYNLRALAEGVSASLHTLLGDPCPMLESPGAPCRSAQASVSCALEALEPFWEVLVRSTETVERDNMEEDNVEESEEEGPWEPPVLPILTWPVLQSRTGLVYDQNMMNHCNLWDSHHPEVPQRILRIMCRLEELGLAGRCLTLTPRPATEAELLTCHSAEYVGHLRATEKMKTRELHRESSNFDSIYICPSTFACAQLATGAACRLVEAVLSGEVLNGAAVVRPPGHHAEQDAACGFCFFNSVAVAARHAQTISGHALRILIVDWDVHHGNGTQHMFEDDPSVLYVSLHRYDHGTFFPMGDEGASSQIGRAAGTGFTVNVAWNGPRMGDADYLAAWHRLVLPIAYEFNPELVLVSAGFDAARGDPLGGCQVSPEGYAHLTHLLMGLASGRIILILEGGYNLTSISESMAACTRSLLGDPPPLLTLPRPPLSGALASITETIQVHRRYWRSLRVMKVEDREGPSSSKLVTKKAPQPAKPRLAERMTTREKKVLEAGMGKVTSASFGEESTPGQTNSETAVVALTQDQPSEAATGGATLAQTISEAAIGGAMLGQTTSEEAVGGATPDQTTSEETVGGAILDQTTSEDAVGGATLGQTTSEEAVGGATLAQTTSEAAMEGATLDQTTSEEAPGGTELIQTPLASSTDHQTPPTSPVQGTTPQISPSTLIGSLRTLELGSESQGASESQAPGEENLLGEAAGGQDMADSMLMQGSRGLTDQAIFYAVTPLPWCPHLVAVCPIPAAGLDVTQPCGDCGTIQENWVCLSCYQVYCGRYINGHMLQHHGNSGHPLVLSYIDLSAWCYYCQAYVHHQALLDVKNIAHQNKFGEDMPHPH
The assay is described as follows: Inhibition of HDAC6 in human HL60 cells assessed as increase in acetyl-histone H3 expression at 0.1 to 10 uM after 24 hrs by immunoblot assay. In kind it is cell-based. The method, boiled down:
(§1)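 Cells exposed for 24 h at indicated concentrations; lysates immunoblotted for acetyl-α-tubulin, acetyl-histone H3, PARP, with GAPDH as loading control.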

A further assay deals with KCL-22. The experiment in a line: Cytotoxicity against human KCL22 cells after 72 hrs by CellTiter-Glo luminescent cell viability assay. In kind it is functional, cell-based. As to conditions: KCL-22, 72 h. The method, boiled down:
(§2)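 Inhibitors dispensed in increasing concentrations (50 nM–25 μM) and cells exposed 72 h. Viability read by ATP-dependent luminescence (CellTiter-Glo). Raw data normalized to controls. IC50 obtained by sigmoid dose–response fit with non-linear regression.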
(In general: ATP-based viability assays read luminescence as a measure of living cells.)

In another assay the target is T3, Histone deacetylase 8 (Homo sapiens, UniProt Q9BY41).
T3 sequence (Q9BY41 whole entry): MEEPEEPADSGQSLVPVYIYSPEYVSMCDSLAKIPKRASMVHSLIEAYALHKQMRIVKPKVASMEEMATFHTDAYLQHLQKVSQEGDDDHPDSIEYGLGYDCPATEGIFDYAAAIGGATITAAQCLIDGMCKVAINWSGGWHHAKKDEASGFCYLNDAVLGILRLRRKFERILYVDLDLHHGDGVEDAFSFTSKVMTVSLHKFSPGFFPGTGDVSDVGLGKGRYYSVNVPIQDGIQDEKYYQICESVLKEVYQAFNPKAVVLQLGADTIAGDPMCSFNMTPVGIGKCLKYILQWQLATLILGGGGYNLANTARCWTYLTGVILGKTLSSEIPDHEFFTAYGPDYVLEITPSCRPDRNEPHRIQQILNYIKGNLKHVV
The assay is described as follows: Inhibition of C-terminal His-tagged recombinant human HDAC8 expressed in baculovirus infected insect cells using RHK(Ac)K(Ac)AMC as substrate by fluorescence-based assay.

Assay [3] concerns SEM cells. The experiment in a line: Cytotoxicity against human SEM cells after 72 hrs by CellTiter-Glo luminescent cell viability assay. The format is functional, cell-based. The method, boiled down: as §2
Assay [4] relates to SEM cells. The assay is described as follows: Antiproliferative activity against human SEM cells at IC50 to 2 times IC50 after 24 to 72 hrs by trypan exclusion method. The format is functional, cell-based.
Assay [5] deals with SEM cells. The assay is described as follows: Induction of early differentiation of human SEM cells assessed as increase in CD14 expression at IC50 to 2 times IC50 after 72 hrs by FACS analysis. In kind it is functional, cell-based. The method, boiled down:
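Surface CD11b and CD14 measured by FACS using fluorochrome-coupled monoclonal antibodies with matched isotype controls, after treatment in liquid medium.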
A general note: Flow cytometry measures light scatter and fluorescence of single cells or particles in a stream.

Assay [6] can be described thus: Cytotoxicity against human BCP-ALL cells derived from patient 4 after 72 hrs by CellTiter-Glo luminescent cell viability assay. The format is functional, cell-based.
Another assay relates to SUP-B15. The experiment in a line: Inhibition of HDAC6/chymotrypsin-like activity of 20S proteasome in imatinib-resistant human SUP-B15 cells assessed as increase in cleaved PARP expression at 0.1 to 10 uM after 24 hrs by immunoblot assay. The format is cell-based. Put shortly:
as §1
(In western blotting, separated proteins are transferred to a membrane and probed.)

A further assay deals with Histone deacetylase 2 (Homo sapiens, UniProt Q92769). The assay is described as follows: Inhibition of C-terminal GST-tagged recombinant human HDAC2 expressed in baculovirus infected insect cells using RHKK(Ac)AMC as substrate by fluorescence-based assay.
Assay [7] has as its target T4, Protein deacetylase HDAC6 (Homo sapiens, UniProt Q9UBN7).
T4 sequence (Q9UBN7 whole entry): T2 sequence (whole entry)
The assay is described as follows: Inhibition of N-terminal GST-tagged recombinant human HDAC6 expressed in baculovirus infected insect cells using RHKK(Ac)AMC as substrate by fluorescence-based assay.

The target in assay [8] is T2, Protein deacetylase HDAC6 (Homo sapiens). The assay is described as follows: Inhibition of HDAC6 in human SEM cells assessed as increase in acetyl-histone H3 expression at 0.1 to 10 uM after 24 hrs by immunoblot assay. In kind it is cell-based. The method, boiled down: as §1

Activity calls are given as the source filed them. No cut-off for these calls is given here.

Chain of Histone deacetylase 2 (Q92769 whole entry): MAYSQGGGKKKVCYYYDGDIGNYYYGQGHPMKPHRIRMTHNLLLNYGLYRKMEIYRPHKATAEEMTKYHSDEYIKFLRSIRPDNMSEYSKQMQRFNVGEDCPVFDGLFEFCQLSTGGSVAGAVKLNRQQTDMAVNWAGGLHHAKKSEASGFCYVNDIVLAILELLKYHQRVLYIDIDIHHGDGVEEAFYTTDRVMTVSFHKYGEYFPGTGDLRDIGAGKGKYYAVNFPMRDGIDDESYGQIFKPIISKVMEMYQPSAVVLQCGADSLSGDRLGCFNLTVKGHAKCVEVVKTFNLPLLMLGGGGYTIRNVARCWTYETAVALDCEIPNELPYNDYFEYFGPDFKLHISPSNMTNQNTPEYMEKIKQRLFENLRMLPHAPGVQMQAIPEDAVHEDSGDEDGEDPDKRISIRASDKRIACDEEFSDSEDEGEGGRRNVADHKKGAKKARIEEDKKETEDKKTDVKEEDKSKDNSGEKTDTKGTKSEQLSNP

Consider `C[C@H](NC(=O)[C@H](CC(=O)NCC(C)(C)C)NC(=O)c1ccc(C(=O)NO)cc1)C(=O)NCc1ccccc1`, for which, in [1], the inhibition entry is “inactive”. Moreover, the inhibition entry (in [2]; in the assay on SUP-B15; in assay [8]) was “Active” in each case. Further, the concentration for half-maximal inhibition (IC50) in the assay with KCL-22 is 3.14 µM; at Histone deacetylase 8, 0.53 µM; with SEM cells [3] it was 0.89 µM; in [6], 1.51 µM; on Histone deacetylase 2 it was 18 µM; in assay [7], 0.27 µM. Further, the outcome with SEM cells [4] and with SEM cells [5] was Active.
